Two compounds from PMC4873422 (Molecular cancer therapeutics, 2016) can be followed below.

Format in all cases: cell-based, human
One assay relates to Pa03C cells. The experiment in a line: Monolayer proliferation assay. The following applies: tumor cells (Pa03C), 72 h. The procedure, abridged:
(§1)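 Monolayers were grown in DMEM with 10% serum at 37 °C, 5% CO2. Seeding was Pa03C tumor cells 2,000–3,000/well, EGFP-expressing CAF19 fibroblasts 4,000/well, or tumor plus CAFs at a 2:1 ratio. Test compound was added 24 h after seeding, and viability was read 72 h later. Dose-response data are Avg+SE, n=3–4. The 50% value came from a linear-regression fit at 50% survival.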

The next assay relates to CAF19 cells. The experiment in a line: Monolayer proliferation assay. The note with it: CAFs (CAF19), 72 h. The method in brief: as §1
In a further assay the test system is Pa03C + CAF19 co-culture. The experiment in a line: Monolayer proliferation assay. The note with it: 2:1 tumor:CAF co-culture, 72 h. The method in brief: as §1
The subject of assay [1] is p-STAT3 (Y705) in Pa03C cells. In words: Immunoblot of p-STAT3. The following applies: 10 μM, 4 hr pre-treatment, IL-6 25 ng/mL 15 min.
A further assay deals with Panc10.05 cells. In words: Cell viability / proliferation screen. The note with it: 72 h, Avg ± SE, n=4–5. The method in brief:
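Panc10.05 patient-derived PDAC cells (STR-verified) were grown in DMEM with 10% serum at 37 °C, 5% CO2. Monolayers were seeded at 2,000–3,000 cells/well, and test compound was added 24 h after seeding. MTS tetrazolium read-out was taken 72 h later. Data from 4–5 repeats were pooled, and ED50 was taken from a linear-regression fit where percent survival equalled 50%.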

`CN(CC(=O)N(Cc1ccc(C2CCCCC2)cc1)c1ccc(C(=O)O)c(O)c1)S(=O)(=O)c1c(F)c(F)c(F)c(F)c1F` [BP-1-102]: the half-maximal inhibitory concentration (IC50) in the assay with Pa03C cells is 19.1 ± 0.9 µM; with CAF19 cells, 15.2 ± 2.7 µM; with Pa03C + CAF19 co-culture, 16.4 ± 0.6 µM. In addition, the “phosphorylation of STAT3 at Y705” value in assay [1] is recorded as “inhibited phosphorylation of STAT3 at Y705”.
Regarding `CN(CC(=O)N(Cc1ccc(C2CCCCC2)cc1)c1ccc(C(=O)O)cc1)S(=O)(=O)c1c(F)c(F)c(F)c(F)c1F` [SH-4-54], the ED50 in the assay with Panc10.05 cells is 8.7 ± 1.9 µM. The IC50 with Pa03C cells came out at 9.2 ± 1.7 µM; with CAF19 cells, 7.6 ± 0.9 µM; in the assay on Pa03C + CAF19 co-culture it was 11.8 ± 1.1 µM. The “phosphorylation of STAT3 at Y705” value in assay [1] is recorded as “inhibited phosphorylation of STAT3 at Y705”.

By IC50 is commonly meant the concentration that gives 50% inhibition.
